The nature of experiment [1]: inhibitors of TNFa-induced NFkB p65 translocation, primary screen, imaging, HUVEC, MLSMR starter and 10KST1 sets (AID 438).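 Further: compound added about 3h40 before a 20 min TNFalpha stimulation.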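 On inhibition: signal is the nuclear over cytoplasmic p65 intensity ratio per well.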 As to conditions: HUVEC TNFa-induced p65 nuclear translocation; cell count: measured here: nuclei count (cytotoxicity indicator), at 2.08 µM; inhibition: at 2 µM, stronger effect = higher value, 0% TNFa-plus-vehicle, 100% no-TNFa wells.
Experiment [2] can be described thus: reduction of polyQ htt aggregates in cells – imaging, exon1htt(103Q)mCFP cells, high-content imaging, primary screen (AID 483;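 active means visual image review flags a hit and inhibition of aggregation exceeds 20%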;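 further: compound exposure lasted 3 days before fixation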;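 on nuclei count: percent of the per-plate median nuclei count of sample wells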). Conditions: exon1htt(103Q)mCFP cell line, aggregate imaging, at 2 µM; inhibition of aggregation: stronger effect = higher value; nuclei count: measured here: cell count, toxicity.
A short description of experiment [3]: endothelial E-selectin expression blockers – imaging, HUVEC, immunofluorescence, MLSMR starter and 10KST1 sets, primary screen (AID 487;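 active means visually confirmed hit in the image check and inhibition above 20%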;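 on inhibition: signal is fraction of cell area covered by stained E-selectin grains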;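 on nuclei count: 100% = median nuclei count of all wells on the same plate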). Conditions: HUVEC TNFalpha-induced E-selectin immunofluorescence imaging, at 2 µM; inhibition: stronger effect = higher value; nuclei count: measured here: cell number, toxicity.
Experiment [4] deals with Voltage-gated potassium channel subunit beta-2 (Rattus norvegicus) (UniProt P62483). In words: inhibitors of rat Kvbeta2 reductase activity – biochemical, NADPH fluorescence, primary screen (AID 622;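 active means fluorescence slope higher than the sample average by over 3 SD, cut at about -0.22 in these data, passing the limit was not always enough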;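 further: slope of raw intensity against log time taken from 70 to 1610 s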). Conditions: recombinant KvBeta, 4-cyanobenzaldehyde reduction, at 10 µM, stronger effect = higher value.
Experiment [5] has the same target. The experiment can be described thus: enhancers of rat Kvbeta2 NADPH turnover – biochemical, NADPH fluorescence, primary screen (AID 623;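 active means NADPH fluorescence slope more negative than the mean of all samples by about 3 SD, 99.7% confidence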;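 further: fluorescence intensity change per second fitted from 20 to 320 s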). Conditions: Recombinant KvBeta, NADPH fluorescence decrease slope, 10 min; at 10 µM; stronger effect = lower value.
The target in experiment [6] is Alpha-2C adrenergic receptor (Homo sapiens) (UniProt P18825). In words: compounds altering alpha2C-coupled GIRK flux – cell-based, HEK293 alpha2C/GIRK1/2, thallium flux, primary screen (AID 624;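 active means fluorescence slope after compound addition differing from the mean of all screened samples at 99.7% confidence, in either direction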;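 further: slope of fluorescence ratio to pre-addition baseline per second over 15 to 24 s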). As to conditions: thallium flux BTC fluorescence, at 10 µM, actives lie on both sides.
A short description of experiment [7]: inhibitors of larval lipid processing in zebrafish, primary screen, whole organism, PED6 fluorescence, gall bladder and intestine (AID 686;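 active means a full or partial loss of lipid-probe fluorescence in the fish gall bladder, intestine or both, judged by eye; inactive means no fluorescence loss, or compound toxic to the fish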;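 further: larvae 5 to 7 days old with five fish per well; signal comes from phospholipase A2 cleavage of quenched PED6 carried via bile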). As to conditions: Zebrafish larvae PED6 lipid processing, fluorescence scoring; screened at 20 µM (by protocol). The gist of the method:
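Incubation: overnight exposure of larvae to compound plus PED6 / Test system: live zebrafish larvae aged 5-7 days, whole organism / Amount: 5 larvae per well / Read-out basis: visual per-well fluorescence inhibition score / Signal: visual fluorescence microscopy scoring of gall bladder, gut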

Experiment [8] is described as follows: blockers of RIG-like receptor reporter activation – cell-based, Sendai virus stimulus, luciferase, 10K MLSCN set, TLR/RLR signaling modifier project, primary screen (AID 602276;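 active means inhibition at or above 50% at 10 µM; inactive means inhibition below 50%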;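 further: firefly luciferase from ISG56 promoter only with Renilla not read in this screen; 0% = Sendai virus plus DMSO and 100% = medium plus DMSO without virus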). Conditions: HEK293 RL24 IRF3 luciferase reporter, at 10 µM, stronger effect = higher value.
A short description of experiment [9]: TLR3 IRF3 reporter activation blockers – cell-based, poly I:C stimulus, luciferase, 10K MLSCN set, primary screen (AID 602277;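 active means inhibition of the reporter signal at or above 50%; inactive means inhibition below 50%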). As to conditions: HEK293-TLR3 RL24 IRF3 luciferase reporter, at 10 µM, stronger effect = higher value. Background: Reporter assays use an easily measured gene product as a stand-in for the process of interest.

Activity calls are given as the source filed them.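 How the source made its calls, unless noted: active means inhibition above 20% together with a positive visual image hit; inconclusive means visual image hit but inhibition not above 20%; inactive means no visual image hit.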

Sequence of Voltage-gated potassium channel subunit beta-2 (Rattus norvegicus) (P62483 whole entry, looked up): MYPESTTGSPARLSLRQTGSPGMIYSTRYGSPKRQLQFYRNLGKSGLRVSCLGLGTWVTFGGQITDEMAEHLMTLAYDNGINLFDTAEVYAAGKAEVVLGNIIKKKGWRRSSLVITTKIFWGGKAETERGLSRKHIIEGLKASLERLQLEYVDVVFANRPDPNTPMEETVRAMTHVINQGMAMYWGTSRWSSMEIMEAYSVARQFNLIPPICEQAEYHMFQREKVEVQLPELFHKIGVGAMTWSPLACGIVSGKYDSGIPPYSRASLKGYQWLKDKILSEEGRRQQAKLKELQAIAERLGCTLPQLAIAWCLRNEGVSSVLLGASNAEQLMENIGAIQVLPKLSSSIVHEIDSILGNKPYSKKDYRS
Sequence of Alpha-2C adrenergic receptor (Homo sapiens) (P18825 whole entry, looked up): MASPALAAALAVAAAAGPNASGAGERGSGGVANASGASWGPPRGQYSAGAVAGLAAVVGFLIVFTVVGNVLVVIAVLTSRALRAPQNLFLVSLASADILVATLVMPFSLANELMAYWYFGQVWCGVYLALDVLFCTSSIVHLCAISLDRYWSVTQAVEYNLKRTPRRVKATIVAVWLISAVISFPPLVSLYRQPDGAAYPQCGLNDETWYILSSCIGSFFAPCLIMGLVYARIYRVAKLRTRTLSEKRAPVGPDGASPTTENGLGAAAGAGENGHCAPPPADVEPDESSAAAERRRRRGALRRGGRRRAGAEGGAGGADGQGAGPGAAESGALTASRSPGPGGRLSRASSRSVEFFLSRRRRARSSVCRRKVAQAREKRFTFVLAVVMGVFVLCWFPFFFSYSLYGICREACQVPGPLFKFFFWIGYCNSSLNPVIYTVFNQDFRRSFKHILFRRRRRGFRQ

The term inhibition denotes the change of the read-out against control, counted positive when it falls. With `Cc1nc2c(-c3ccccc3)c(C)[nH]n2c(=O)c1Cl`, the cell count in experiment [1] amounted to 277. For the same compound, the inhibition in experiment [1] is -8.3% (inactive); in experiment [3] it was -5.5% (inactive); in [8], -11.4% (inactive); in experiment [9], -22.1% (inactive). In addition, the inhibition of aggregation in [2] was 2.3% (inactive). Also, the values for the nuclei count in [2] and in experiment [3] were 109% and 84.2%, respectively. Moreover, in experiment [4], the fluorescence slope is -0.485 (inactive). The NADPH fluorescence slope in experiment [5] is 3e-05 (inactive). Further, the slope in experiment [6] is 0.00434 (inactive). In experiment [7], the compound was classed as inactive.
As to `CCOC(=O)c1ccc(NC(=O)N2CCN(Cc3cccc(F)c3)CC2)cc1`, the cell count in [1] stood at 688. Besides, the inhibition in experiment [1] was -1.4% (inactive); in experiment [3], -126% (inactive); in [8] it was 5.73% (inactive); in experiment [9] it was 7.2% (inactive). The inhibition of aggregation in experiment [2] was -19% (inactive). Moreover, the results for the nuclei count in experiment [2] and in experiment [3] were 97.2% and 109%, respectively. The fluorescence slope in experiment [4] was -0.424 (inactive). Besides, the NADPH fluorescence slope in [5] was -5e-05 (inactive). In addition, the slope in experiment [6] is 0.00506 (inactive). The result in [7] was inactive.
In the case of `CC1Oc2ccccc2N(Cc2ccccc2Cl)C1=O` (stereo not drawn), the cell count in [1] worked out at 630. Besides, the inhibition in [1] is 15.4% (inactive); in experiment [3], -90.8% (inactive); in experiment [8], -20.2% (inactive); in experiment [9], -52.6% (inactive). In experiment [2], the inhibition of aggregation is -11.1% (inactive). Besides, the values for the nuclei count in experiment [2] and in experiment [3] were 59.5% and 106%, respectively. Besides, the fluorescence slope in experiment [4] was -0.475 (inactive). Also, the NADPH fluorescence slope in experiment [5] was -5.9e-05 (inactive). Further, the slope in experiment [6] is 0.00421 (inactive). Also, the result in [7] was inactive.
In the case of `CC(C)n1nnnc1SCC(=O)Nc1ccccc1N1CCOCC1`, the cell count in experiment [1] came to 539. In addition, the inhibition in experiment [1] was -8% (inactive); in [3], -38.2% (inactive); in [8] it was 10.2% (inactive); in experiment [9], 11.6% (inactive). Further, the inhibition of aggregation in experiment [2] is -6.6% (inactive). Moreover, the nuclei count in experiment [2] worked out at 104%; in [3], 112%. Besides, the fluorescence slope in experiment [4] was -0.451 (inactive). The NADPH fluorescence slope in [5] is -6.8e-05 (inactive). Moreover, the slope in experiment [6] was 0.00614 (inactive). The call in experiment [7] was inactive.
`CCOC(=O)c1c(N)c(C#N)nn1-c1ccccc1C(=O)OC`: the cell count in experiment [1] amounted to 516. Moreover, the inhibition in [1] was -3.6% (inactive); in [3] it was -41.6% (inactive); in experiment [8], 9.81% (inactive); in experiment [9], 20.2% (inactive). Further, in [2], the inhibition of aggregation was 30.5% (inactive). In addition, the nuclei count was 81% in experiment [2] and 101% in experiment [3]. In addition, the fluorescence slope in [4] is -0.364 (inactive). In experiment [5], the NADPH fluorescence slope is -4.6e-05 (inactive). For the same compound, the slope in experiment [6] was 0.00521 (inactive). Besides, the result in [7] was inactive.
On to `O=C(CCCSc1nc2ccccc2s1)NC1=NCCS1`, for which the cell count in [1] amounted to 333. In addition, the inhibition in experiment [1] was -7.4% (inactive); in [3] it was -3.2% (inactive); in [8] it was 36% (inactive); in experiment [9], 60.9% (active). Besides, in experiment [2], the inhibition of aggregation was 10.8% (inactive). Besides, the nuclei count in [2] and in experiment [3] was 102% each time. In addition, the fluorescence slope in experiment [4] is -0.409 (inactive). Further, the NADPH fluorescence slope in experiment [5] was -1.5e-05 (inactive). Besides, the slope in experiment [6] was 0.00541 (inactive). Further, the compound was classed as inactive in experiment [7].
Turning to `COC(=O)c1ccc(NC(=O)C2C3CCC(C3)C2C(=O)O)cc1` (stereo not drawn), the cell count in experiment [1] amounted to 416. Besides, the inhibition was 2.5% (inactive) in experiment [1], 52.5% (inactive) in experiment [3], -12.2% (inactive) in experiment [8] and -15.9% (inactive) in experiment [9]. Besides, the inhibition of aggregation in experiment [2] is 0% (inactive). The nuclei count in [2] worked out at 89.6%; in experiment [3], 103%. Further, the fluorescence slope in experiment [4] was -0.39 (inactive). Moreover, the NADPH fluorescence slope in experiment [5] is -1.7e-05 (inactive). For the same compound, the slope in experiment [6] was 0.00477 (inactive). In addition, in experiment [7], the call was inactive.
With `COc1ccccc1NC(=O)NCc1ccc2c(c1)OCO2`, in experiment [1], the cell count was 361. In addition, the inhibition in experiment [1] was -9.8% (inactive); in [3] it was 37.9% (inactive); in experiment [8], 10.7% (inactive); in [9] it was 17.5% (inactive). Also, the inhibition of aggregation in experiment [2] is 25.8% (inactive). Also, the results for the nuclei count in experiment [2] and in [3] were 97% and 78.8%, respectively. Besides, the fluorescence slope in experiment [4] is -0.341 (inactive). Moreover, the NADPH fluorescence slope in [5] is -2.6e-05 (inactive). Moreover, the slope in [6] was 0.0055 (inactive). For the same compound, the result in experiment [7] was inactive.
In the case of `CC1Oc2ccccc2N(CC(=O)NCc2cccs2)C1=O` (stereo not drawn), in [1], the cell count came out at 787. In addition, the inhibition in experiment [1] is 1.6% (inactive); in [3] it was -146% (inactive); in [8], -0.51% (inactive); in experiment [9], -12.6% (inactive). Also, the inhibition of aggregation in experiment [2] was 2.2% (inactive). Further, the nuclei count in experiment [2] was 91.4%; in experiment [3], 120%. Further, the fluorescence slope in experiment [4] is -0.448 (inactive). In addition, the NADPH fluorescence slope in experiment [5] was -6e-05 (inactive). The slope in experiment [6] is 0.00433 (inactive). Also, in experiment [7], the outcome was “active; weak signal in gallbladder only”.
As to `CC1CN(C(=O)CSc2ncnc3sccc23)CC(C)O1` (stereo not drawn), the cell count in experiment [1] was determined as 356. For the same compound, the inhibition was -0.9% (inactive) in experiment [1], -1.1% (inactive) in experiment [3], 10.7% (inactive) in experiment [8] and 11% (inactive) in [9]. Also, the inhibition of aggregation in [2] was -13.4% (inactive). Also, the nuclei count in [2] is 98.3%; in [3] it was 102%. Moreover, the fluorescence slope in experiment [4] was -0.469 (inactive). The NADPH fluorescence slope in [5] is -2.6e-05 (inactive). In experiment [6], the slope was 0.0052 (inactive). For the same compound, the result in experiment [7] was inactive.
For the compound `O=C(NC1CCCCC1NC(=O)c1ccco1)c1ccco1` (stereo not drawn), in [1], the cell count is 726. Moreover, the inhibition is 10.2% (inactive) in [1], 65.3% (inactive) in [3], -10.8% (inactive) in experiment [8] and -8.21% (inactive) in [9]. Moreover, the inhibition of aggregation in experiment [2] is -7.6% (inactive). Further, the nuclei count in experiment [2] came out at 108%; in experiment [3] it was 112%. Further, the fluorescence slope in experiment [4] is -0.384 (inactive). In addition, the NADPH fluorescence slope in experiment [5] is -1.6e-05 (inactive). The slope in experiment [6] is 0.00439 (inactive). For the same compound, in experiment [7], the compound was called inactive.
Consider `Cc1ccc(Cn2c(SCC(N)=O)nc3c2c(=O)n(C)c(=O)n3C)cc1`, for which, in experiment [1], the cell count stood at 582. In addition, the inhibition in [1] is -6.2% (inactive); in experiment [3] it was 29.5% (inactive); in [8] it was 0.352% (inactive); in experiment [9], 2.84% (inactive). The inhibition of aggregation in [2] is 19.4% (inactive). Besides, the nuclei count in experiment [2] came to 88%; in [3], 72.3%. Further, the fluorescence slope in [4] is -0.333 (inactive). For the same compound, the NADPH fluorescence slope in experiment [5] is 1e-05 (inactive). In [6], the slope is 0.00505 (inactive). Also, in experiment [7], the compound was classed as inactive.
Take `Cc1ccc2c(c1)CCCN2C(=O)c1ccc2c(c1)OCO2`: the cell count in [1] stood at 328. For the same compound, the inhibition was -0.6% (inactive) in [1], -117% (inactive) in experiment [3], 4.95% (inactive) in [8] and 4.76% (inactive) in experiment [9]. The inhibition of aggregation in [2] was -0.1% (inactive). The nuclei count turned out to be 99.3% in [2] and 118% in experiment [3]. The fluorescence slope in experiment [4] was -0.457 (inactive). Moreover, the NADPH fluorescence slope in [5] is -5.1e-05 (inactive). Also, the slope in experiment [6] is 0.00431 (inactive). For the same compound, the call in experiment [7] was inactive.
With `CCc1n[nH]c2c1C(=O)CC(C)(C)C2`, the cell count in [1] amounted to 438. Moreover, the inhibition in experiment [1] was -5.8% (inactive); in [3], 19.5% (inactive); in experiment [8], -8.61% (inactive); in [9], -7.25% (inactive). For the same compound, in [2], the inhibition of aggregation was 4.8% (inactive). Besides, the nuclei count was determined as 97.7% in experiment [2] and 110% in [3]. Further, the fluorescence slope in experiment [4] is -0.382 (inactive). Besides, in experiment [5], the NADPH fluorescence slope was -5e-05 (inactive). Also, the slope in [6] is 0.00556 (inactive). Further, the compound was called inactive in experiment [7].

The values above are taken from PubChem BioAssay.
